The values that follow come from ChEMBL document CHEMBL1143088, “Non-acidic pyrazole EP1 receptor antagonists with in vivo analgesic efficacy” (Bioorg Med Chem Lett, 2008).

pIC50: −log10 of the molar value.

For series [1], the target named is T1, Prostaglandin E2 receptor EP1 subtype (Homo sapiens, UniProt P34995).
T1 sequence (P34995 whole entry): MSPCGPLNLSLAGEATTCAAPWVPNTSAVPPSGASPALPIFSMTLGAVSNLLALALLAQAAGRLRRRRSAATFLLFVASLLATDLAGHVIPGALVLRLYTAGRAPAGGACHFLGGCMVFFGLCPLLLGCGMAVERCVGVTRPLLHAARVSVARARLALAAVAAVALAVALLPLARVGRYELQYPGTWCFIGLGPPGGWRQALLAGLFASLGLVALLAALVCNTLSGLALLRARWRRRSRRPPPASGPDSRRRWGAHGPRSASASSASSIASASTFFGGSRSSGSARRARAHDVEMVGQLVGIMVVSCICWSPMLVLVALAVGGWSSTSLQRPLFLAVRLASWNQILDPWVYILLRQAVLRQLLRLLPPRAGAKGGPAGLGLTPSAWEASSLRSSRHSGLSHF
Kind of series: Displacement of [3H]PGE2 from human PGE2-EP1 receptor expressed in CHO-K1 cells. Type of series: cell-based. On the technique in general: Displacement assays read how much labelled ligand stays bound in the presence of the test substance.

The nature of series [2]: Distribution coefficient, logD at pH 7.4. In kind it is physicochemical. Conditions: octanol/water. The method, boiled down:
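Distribution coefficient between n-octanol and water buffered to pH 7.4; log10 of ratio of equilibrium concentrations of all species.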

As a reminder, the pIC50 is the negative decadic logarithm of the IC50, by convention in mol/L. Higher therefore signals a small IC50. The logD is lipophilicity at a set pH, counting ionised and neutral species. Lower therefore signals lower lipophilicity. Consider `Cc1cc(NC(=O)CC(C)(C)C)nn1Cc1cc(Cl)ccc1OCc1ccccc1`, for which the pIC50 in series [1] is 8.00. Besides, the logD in series [2] was greater than 3.7.

For the molecule `Cc1cc(NC(=O)C2CCCC2)nn1Cc1cc(Cl)ccc1OCc1ccccc1`, in series [1], the pIC50 is 7.80. The logD in series [2] stood at 3.5.

In turn, `Cc1cc(NC(=O)C(C)C)nn1Cc1cc(Cl)ccc1OCc1ccccc1` had a pIC50 in series [1] of 7.60. Moreover, the logD in series [2] is greater than 3.7.

`Cc1cc(NC(=O)C(F)(F)c2ccccc2)nn1Cc1cc(Cl)ccc1OCc1ccccc1`: in series [1], the pIC50 is 7.40. Further, the logD in series [2] was greater than 3.7.

In series [1], `Cc1cc(NC(=O)C(C)(C)c2ccccc2)nn1Cc1cc(Cl)ccc1OCc1ccccc1` showed a pIC50 of 7.20. Moreover, the logD in series [2] is greater than 3.7.

In the case of `Cc1cc(NC(=O)OCc2ccccc2)nn1Cc1cc(Cl)ccc1OCc1ccccc1`, the pIC50 in series [1] was 7.10. In series [2], this molecule gave a logD of 3.1.

Turning to `O=C(Nc1ccn(Cc2cc(Cl)ccc2OCc2ccccc2)n1)c1ccccc1`, the pIC50 in series [1] is 6.60.

In series [1], `Cc1cc(NC(=O)OC2CCOCC2)nn1Cc1cc(Cl)ccc1OCC(C)C` gave a pIC50 of 7.20. For the same molecule, in series [2], the logD came to 3.4.

For the molecule `Cc1cc(NC(=O)OC(C)(C)C(F)(F)F)nn1Cc1cc(Cl)ccc1OCC(C)C`, the negative logarithm of the IC50 (pIC50) in series [1] is 7.30. Moreover, the logD in series [2] came to 3.5.

As to `Cc1cc(NC(=O)C2CCCO2)nn1Cc1cc(Cl)ccc1OCc1ccccc1` (stereo not drawn), the pIC50 in series [1] is 7.40. This molecule also returned a logD in series [2] greater than 3.7.

In turn, `Cc1cc(NC(=O)Cc2ccccn2)nn1Cc1cc(Cl)ccc1OCc1ccccc1` showed a pIC50 in series [1] of 7.70. Moreover, the logD in series [2] is greater than 3.7.

Consider `Cc1cc(NC(=O)Cc2cccnc2)nn1Cc1cc(Cl)ccc1OCc1ccccc1`, for which, in series [1], the pIC50 is 7.40. In series [2], this molecule had a pH-dependent lipophilicity (logD) greater than 3.7.

`O=C(Cc1ccccc1)Nc1ccn(Cc2cc(Cl)ccc2OCc2ccccc2)n1`: the pIC50 in series [1] was 6.80.

Take `Cc1cc(NC(=O)OC(C)C)nn1Cc1cc(Cl)ccc1OCC(C)C`: in series [1], the pIC50 was 7.30. For the same molecule, the logD in series [2] is greater than 3.7.

In the case of `Cc1cc(C(=O)O)nn1Cc1cc(Br)ccc1OCc1ccccc1`, the logD in series [2] was found to be 1.2.

In series [1], `CCOC(=O)Nc1cc(C)n(Cc2cc(Cl)ccc2OCc2ccccc2)n1` had a pIC50 of 7.10. Also, the log distribution coefficient (logD) in series [2] is greater than 3.7.

In turn, `Cc1cc(NC(=O)C2CCCC2)nn1Cc1cc(Cl)ccc1OCC(C)C` had a pIC50 in series [1] of 7.60. In addition, the logD in series [2] was greater than 3.7.

Molecule `COC(=O)Nc1cc(C)n(Cc2cc(Cl)ccc2OCc2ccccc2)n1` showed a negative-log IC50 (pIC50) in series [1] of 6.70. Also, in series [2], the logD was greater than 3.7.

Molecule `Cc1ccc(-c2cc(Cl)ccc2OCc2ccccc2)n1-c1cccc(C(=O)O)c1` yielded a logD in series [2] of 2.5.

Turning to `Cc1cc(C(=O)NN2CCOCC2)nn1Cc1cc(Cl)ccc1OCC(C)C`, the pIC50 in series [1] is 6.60. For the same molecule, the logD in series [2] came to 3.1.

In series [1], `O=C(Cc1ccccn1)Nc1ccn(Cc2cc(Cl)ccc2OCc2ccccc2)n1` showed a pIC50 of 6.40.

`CC(=O)Nc1cc(C)n(Cc2cc(Cl)ccc2OCc2ccccc2)n1`: the pIC50 in series [1] was 6.50. Also, the logD in series [2] is greater than 3.7.

Turning to `Cc1cc(NC(=O)OC(C)(C)C)nn1Cc1cc(Cl)ccc1OCC(C)C`, in series [1], the pIC50 is 7.50. In series [2], this molecule gave a logD greater than 3.7.

`Cc1cc(NC(=O)C(F)(F)c2ccccn2)nn1Cc1cc(Cl)ccc1OCc1ccccc1` showed a pIC50 in series [1] of 7.60. Moreover, the logD in series [2] was found to be 3.1.

With `Cc1cc(NC(=O)C2CCOC2)nn1Cc1cc(Cl)ccc1OCc1ccccc1` (stereo not drawn), the negative logarithm of the IC50 (pIC50) in series [1] was 7.40. The same molecule had a logD in series [2] greater than 3.7.

As for `Cc1cc(NC(=O)c2c(F)cccc2F)nn1Cc1cc(Cl)ccc1OCc1ccccc1`, the negative logarithm of the IC50 (pIC50) in series [1] was 7.90. Further, in series [2], the logD is greater than 3.7.

In series [1], `Cc1cc(NC(=O)CC2CCCCC2)nn1Cc1cc(Cl)ccc1OCc1ccccc1` gave a pIC50 of 8.20. Further, in series [2], the logD came to 3.2.

In series [1], `Cc1cc(NC(=O)Cc2ccncc2)nn1Cc1cc(Cl)ccc1OCc1ccccc1` gave a negative logarithm of the IC50 (pIC50) of 7.30. The molecule further registered a logD in series [2] greater than 3.7.

As to `Cc1cc(NC(=O)C(C)(C)c2ccccn2)nn1Cc1cc(Cl)ccc1OCc1ccccc1`, the pIC50 in series [1] is 7.80. The same molecule showed a log distribution coefficient (logD) in series [2] greater than 3.7.
